pIC50, pKi: −log10 of the molar value.

These results are taken from BindingDB's records for doi:10.1021/jm9003297 (University of Bonn, 2009).

A short description of assay [1]: Displacement of [3H]DPCPX from human adenosine A1 receptor expressed in CHO cells assessed as ratio of IC50 in presence of GTP to absence of GTP by GTP shift assay.
For a further assay, the target named is P2Y purinoceptor 12 (Homo sapiens, UniProt Q9H244). Briefly: Displacement of [3H]PSB0413 from human platelet P2Y12 receptor. In short, it runs like this:
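Membranes from outdated human blood-bank platelets (4-5 days post-donation), washed, centrifuged, homogenized, stored at -80 °C. 100 µg protein incubated with 5 nM [³H]PSB-0413 in 50 mM Tris-HCl pH 7.4 for 1 h at rt, then filtered over GF/B. Nonspecific binding with 1 mM ADP. Screen at 10 µM. Ki from curves of 6-7 concentrations over 3 log units. At least three experiments in triplicate.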
For orientation: Displacement assays read how much labelled ligand stays bound in the presence of the test substance.

Chain of P2Y purinoceptor 12 (Q9H244 whole entry): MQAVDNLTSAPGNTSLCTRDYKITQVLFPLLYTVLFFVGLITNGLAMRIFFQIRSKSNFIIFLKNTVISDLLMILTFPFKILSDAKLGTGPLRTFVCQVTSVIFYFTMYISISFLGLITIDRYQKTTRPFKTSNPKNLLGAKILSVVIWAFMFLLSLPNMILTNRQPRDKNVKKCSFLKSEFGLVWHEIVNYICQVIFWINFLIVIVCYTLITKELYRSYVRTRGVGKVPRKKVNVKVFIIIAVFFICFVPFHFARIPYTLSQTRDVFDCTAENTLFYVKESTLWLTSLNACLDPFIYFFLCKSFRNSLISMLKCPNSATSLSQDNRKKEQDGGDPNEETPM

For `Nc1c(S(=O)(=O)O)cc(Nc2ccc(Nc3ncccn3)c(S(=O)(=O)O)c2)c2c1C(=O)c1ccccc1C2=O` [Disodium 1-amino-4-[4-([1,3]diazine-2-ylamino)-3-sulfophenylamino]-9,10-dioxo-9,10-dihydroanthracene-2-sulfonate], in assay [1], the pIC50 was 6.12. At P2Y purinoceptor 12, `CN(C)[C@@H]1C(=O)C(C(N)=O)C(=O)[C@@]2(O)C(=O)C3C(=O)c4c(O)ccc(Cl)c4[C@@](C)(O)[C@H]3C[C@@H]12` (stereo partly drawn) had a pKi of less than 5.00. Still for that read-out and setting: in the case of `CN(C)[C@@H]1C(=O)C(C(N)=O)C(=O)[C@@]2(O)C(=O)C3C(=O)c4c(O)cccc4[C@@](C)(O)[C@H]3C[C@@H]12` (stereo partly drawn) [Achromycin] it was less than 5.00.

By pIC50 is commonly meant −log10 of the IC50, conventionally taken in molar units. What is called pKi is −log10 of the Ki, conventionally taken in molar units. Read a low pKi as a high Ki.
